Tests used:
P338 [1] = test: Antitumor activity against P338 leukemia cells measured as toxic level at 3.12 mg/kg, ip optimal dose on day 1 in mice; format: functional, Mus musculus; details: route intraperitoneal
Outline: (§1)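 Groups of five mice were inoculated ip with 10⁶ P388 (P338) lymphocytic leukemia cells on day 0. The drug was given as a single ip injection on day 1, following NCI protocols. Optimal dose, maximum % T/C and toxic level are in mg/kg. % T/C = (average survival time of treated mice / control mice) × 100.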

P338 [2] = test: Antitumor activity against P338 leukemia cells measured as T/C at 3.12 mg/kg, ip optimal dose on day 1 in mice; format: functional; details: Mus musculus, 24 h, route intraperitoneal
Outline: (§2)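 Groups of five CD2F1 mice were inoculated ip with 10⁶ P388 lymphocytic leukemia cells on day 0. Drug was given as a single ip injection on day 1, following NCI protocols. %T/C = (average survival time of treated mice / control mice) × 100, taken at the optimal dose; the toxic dose level was also recorded.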

P338 [3] = test: Antitumor activity against P338 leukemia cells measured as T/C(average survival time of treated mice/control mice*100)at 6.25 mg/kg, ip optimal dose on days 1-5 in mice; format: functional; details: Mus musculus, route intraperitoneal
Outline: (§3)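 Five CD2F1 mice per group received 10⁶ P388 lymphocytic leukemia cells ip on day 0. Drug was given ip daily on days 1–5, following NCI protocols. %T/C is mean survival time of treated over control mice × 100, taken at the optimal dose; the toxic dose level was also recorded.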

P338 [4] = test: Antitumor activity against P338 leukemia cells measured as toxic level at 6.25 mg/kg, ip optimal dose on days 1-5 in mice; format: functional, Mus musculus; details: route intraperitoneal
Outline: (§4)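 Groups of five mice were inoculated ip with 10⁶ P388 (P338) lymphocytic leukemia cells on day 0. Drug was injected ip daily on days 1–5, following NCI protocols. Optimal dose, maximum % T/C and toxic level are in mg/kg. % T/C = (average survival time of treated mice / control mice) × 100.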

P338 [5] = test: Antitumor activity against P338 leukemia cells measured as T/C(average survival time of treated mice/control mice*100)at 3.12 mg/kg, ip optimal dose on days 1-5 in mice; format: functional; details: Mus musculus, route intraperitoneal; outline: as §3
P338 [6] = test: Antitumor activity against P338 leukemia cells measured as toxic level at 3.12 mg/kg, ip optimal dose on days 1-5 in mice; format: functional, Mus musculus; details: route intraperitoneal; outline: as §4
P338 [7] = test: Antitumor activity against P338 leukemia cells measured as T/C(average survival time of treated mice/control mice*100)at 6.25 mg/kg, ip optimal dose on day 1 in mice; format: functional; details: Mus musculus, 24 h, route intraperitoneal; outline: as §2
P338 [8] = test: Antitumor activity against P338 leukemia cells measured as toxic level at 6.25 mg/kg, ip optimal dose on day 1 in mice; format: functional, Mus musculus; details: route intraperitoneal; outline: as §1
P338 [9] = test: Antitumor activity against P338 leukemia cells measured as T/C(average survival time of treated mice/control mice*100)at 25 mg/kg, ip optimal dose on day 1 in mice; format: functional; details: Mus musculus, 24 h, route intraperitoneal; outline: as §2
P338 [10] = test: Antitumor activity against P338 leukemia cells measured as toxic level at 25 mg/kg, ip optimal dose on day 1 in mice; format: functional, Mus musculus; details: route intraperitoneal; outline: as §1
P338 [11] = test: Antitumor activity against P338 leukemia cells measured as toxic level at 0.4 mg/kg, ip optimal dose on days 1-5 in mice; format: functional, Mus musculus; details: route intraperitoneal; outline: as §4
P338 [12] = test: Antitumor activity against P338 leukemia cells measured as T/C(average survival time of treated mice/control mice*100)at 0.4 mg/kg, ip optimal dose on day 1 in mice; format: functional; details: Mus musculus, 24 h, route intraperitoneal; outline: as §2
P338 [13] = test: Antitumor activity against P338 leukemia cells measured as T/C(average survival time of treated mice/control mice*100)at 0.4 mg/kg, ip optimal dose on days 1-5 in mice; format: functional; details: Mus musculus, route intraperitoneal; outline: as §3
P338 [14] = test: Antitumor activity against P338 leukemia cells measured as toxic level at 0.4 mg/kg, ip optimal dose on day 1 in mice; format: functional, Mus musculus; details: route intraperitoneal; outline: as §1
P338 [15] = test: Antitumor activity against P338 leukemia cells measured as toxic level at 1.56 mg/kg, ip optimal dose on days 1-5 in mice; format: functional, Mus musculus; details: route intraperitoneal; outline: as §4
P338 [16] = test: Antitumor activity against P338 leukemia cells measured as T/C(average survival time of treated mice/control mice*100)at 1.56 mg/kg, ip optimal dose on days 1-5 in mice; format: functional; details: Mus musculus, route intraperitoneal; outline: as §3
P338 [17] = test: Antitumor activity against P338 leukemia cells measured as T/C(average survival time of treated mice/control mice*100)at 12.5 mg/kg, ip optimal dose on days 1-5 in mice; format: functional; details: Mus musculus, route intraperitoneal; outline: as §3
P338 [18] = test: Antitumor activity against P338 leukemia cells measured as toxic level at 12.5 mg/kg, ip optimal dose on days 1-5 in mice; format: functional, Mus musculus; details: route intraperitoneal; outline: as §4
P338 [19] = test: Antitumor activity against P338 leukemia cells measured as toxic level at 25 mg/kg, ip optimal dose on days 1-5 in mice; format: functional, Mus musculus; details: route intraperitoneal; outline: as §4
P338 [20] = test: Antitumor activity against P338 leukemia cells measured as T/C(average survival time of treated mice/control mice*100)at 25 mg/kg, ip optimal dose on days 1-5 in mice; format: functional; details: Mus musculus, route intraperitoneal; outline: as §3

In the case of `O=C1C=CC(=O)c2[nH]c(CO)nc21`, the Toxic level (P338 [1]) is reported as 12.5 mg/kg, the survival at 3.12 mg/kg (P338 [2]) is reported as 105% and the survival at 6.25 mg/kg (P338 [3]) is reported as 110%. For the same molecule, the Toxic level (P338 [4]) was 12.5 mg/kg.

`Cc1nc2c([nH]1)C(=O)C=CC2=O` showed a survival at 3.12 mg/kg (P338 [5]) of 100% and a Toxic level (P338 [6]) of 6.25 mg/kg.

Molecule `O=C1C=CC(=O)c2[nH]cnc21` has a survival at 6.25 mg/kg (P338 [3]) of 110%, a Toxic level (P338 [4]) of 25 mg/kg and a survival at 6.25 mg/kg (P338 [7]) of 105%. The Toxic level (P338 [8]) was 12.5 mg/kg.

With `CC1=C(C)C(=O)c2c(ncn2C)C1=O` the survival at 25 mg/kg (P338 [9]) was 95% and the Toxic level (P338 [10]) was 100 mg/kg.

`Cn1cnc2c1C(=O)C=CC2=O` showed a Toxic level (P338 [11]) of 6.25 mg/kg, a survival at 0.4 mg/kg (P338 [12]) of 76% and a survival at 0.4 mg/kg (P338 [13]) of 95%. The Toxic level (P338 [14]) was 3.12 mg/kg.

In the case of `O=C(Nc1ccccc1)OCc1nc2c([nH]1)C(=O)C=CC2=O`, the survival at 6.25 mg/kg (P338 [3]) is reported as 146% and the Toxic level (P338 [4]) is reported as 25 mg/kg.

`O=C1C(Br)=C(Br)C(=O)c2[nH]cnc21` showed a Toxic level (P338 [15]) of 12.5 mg/kg and a survival at 1.56 mg/kg (P338 [16]) of 130%.

`O=C1C(CCl)=CC(=O)c2[nH]cnc21` was tested, and the survival at 3.12 mg/kg (P338 [5]) was 95% and the Toxic level (P338 [6]) was 12.5 mg/kg.

In the case of `CC1=C(C)C(=O)c2[nH]c(C)nc2C1=O`, the survival at 12.5 mg/kg (P338 [17]) is reported as 110% and the Toxic level (P338 [18]) is reported as 100 mg/kg.

For `O=C1C(Br)=C(N2CC2)C(=O)c2[nH]cnc21`, the survival at 6.25 mg/kg (P338 [3]) was 156% and the Toxic level (P338 [4]) was 12.5 mg/kg.

`O=C1C=C(NCc2ccccc2)C(=O)c2[nH]cnc21` showed a survival at 25 mg/kg (P338 [9]) of 90%, a survival at 3.12 mg/kg (P338 [5]) of 105% and a Toxic level (P338 [6]) of 150 mg/kg. For the same molecule, the Toxic level (P338 [10]) was 100 mg/kg.

Work on `O=C1C(Cl)=CC(=O)c2[nH]cnc21` yielded a survival at 6.25 mg/kg (P338 [7]) of 117% and a Toxic level (P338 [8]) of 12.5 mg/kg.

`CCn1cnc2c1C(=O)C(C)=C(C)C2=O` showed a survival at 25 mg/kg (P338 [9]) of 100% and a Toxic level (P338 [10]) of 100 mg/kg.

Work on `CC1CN1C1=C(Br)C(=O)c2[nH]cnc2C1=O` (stereo not given) yielded a survival at 6.25 mg/kg (P338 [3]) of 136% and a Toxic level (P338 [4]) of 12.5 mg/kg.

For `NC1=C(Br)C(=O)c2[nH]cnc2C1=O`, the survival at 6.25 mg/kg (P338 [3]) was 154% and the Toxic level (P338 [4]) was 25 mg/kg.

`CC1=C(C)C(=O)c2[nH]cnc2C1=O` showed a Toxic level (P338 [19]) of 200 mg/kg and a survival at 25 mg/kg (P338 [20]) of 130%.

From ChEMBL document CHEMBL1124278, “Heterocyclic quinones with potential antitumor activity. 2. Synthesis and antitumor activity of some benzimidazole-4,7-dione derivatives” (1988)
